Measured values published in ChEMBL document CHEMBL1155395, “Discovery of substituted biphenyl imidazoles as potent, bioavailable bombesin receptor subtype-3 agonists” (Bioorg Med Chem Lett, 2010).
Activity calls are given as the source filed them. No cut-off for these calls is given here.

Legend:
[1] = target: T1, Bombesin receptor subtype-3 (Homo sapiens, UniProt P32247); assay: Agonistic activity at human BRS3 expressed in HEK293AEO cells by aequorin bioluminescence assay; format: functional, cell-based
T1 sequence (P32247 whole entry): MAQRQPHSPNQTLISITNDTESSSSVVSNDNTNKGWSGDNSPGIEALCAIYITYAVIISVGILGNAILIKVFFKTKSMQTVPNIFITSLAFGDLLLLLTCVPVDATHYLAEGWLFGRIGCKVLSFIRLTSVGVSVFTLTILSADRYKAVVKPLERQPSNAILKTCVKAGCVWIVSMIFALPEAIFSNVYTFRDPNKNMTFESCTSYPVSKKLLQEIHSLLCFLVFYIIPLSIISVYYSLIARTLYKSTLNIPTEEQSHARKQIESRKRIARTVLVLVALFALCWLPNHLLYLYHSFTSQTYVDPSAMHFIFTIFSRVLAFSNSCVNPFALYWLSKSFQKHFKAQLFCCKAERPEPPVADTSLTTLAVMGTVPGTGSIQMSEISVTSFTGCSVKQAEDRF

[2] = target: T2, Bombesin receptor subtype-3 (Homo sapiens) (UniProt P32247); assay: Agonistic activity at human BRS3 expressed in HEK293AEO at 10 uM cells by aequorin bioluminescence assay relative to dY peptide; format: functional, cell-based
T2 sequence (whole entry): T1 sequence (P32247 whole entry)

[3] = target: T3, Bombesin receptor subtype-3 (Mus musculus, UniProt O54798); assay: Agonistic activity at mouse BRS3 expressed in HEK293AEO cells by aequorin bioluminescence assay; format: functional, cell-based
T3 sequence (O54798 whole entry): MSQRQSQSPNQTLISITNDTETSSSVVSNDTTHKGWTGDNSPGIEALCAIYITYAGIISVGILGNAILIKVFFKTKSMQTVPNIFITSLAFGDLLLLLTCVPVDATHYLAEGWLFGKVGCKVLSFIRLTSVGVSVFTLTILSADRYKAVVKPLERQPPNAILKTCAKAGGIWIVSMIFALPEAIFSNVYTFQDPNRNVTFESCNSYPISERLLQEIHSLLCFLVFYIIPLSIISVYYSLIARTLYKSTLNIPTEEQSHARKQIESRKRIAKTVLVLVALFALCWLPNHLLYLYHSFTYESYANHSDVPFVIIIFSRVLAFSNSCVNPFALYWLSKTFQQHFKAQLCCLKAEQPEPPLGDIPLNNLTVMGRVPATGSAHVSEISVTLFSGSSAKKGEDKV

[4] = target: T4, Bombesin receptor subtype-3 (Mus musculus) (UniProt O54798); assay: Agonistic activity at mouse BRS3 expressed in HEK293AEO cells at 10 uM by aequorin bioluminescence assay relative to dY peptide; format: functional, cell-based
T4 sequence (whole entry): T3 sequence (O54798 whole entry)

[5] = Oral bioavailability in Sprague-Dawley rat at 4 mg/kg; format: ADME, organism-based; conditions: in vivo
Procedure, shortened: (§1)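 Sprague-Dawley rats given compound as solution in EtOH/PEG400/water (10:40:50), 1 mg/kg iv and 4 mg/kg po; clearance, steady-state volume of distribution, half-life, oral bioavailability and dose-normalised AUC derived.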

[6] = Clearance in Sprague-Dawley rat at 1 mg/kg, iv and 4 mg/kg, po; format: ADME, organism-based; conditions: in vivo; procedure, shortened: as §1
[7] = Volume of distribution at steady state in Sprague-Dawley rat at 1 mg/kg, iv and 4 mg/kg, po; format: ADME, organism-based; conditions: in vivo, read-out: Vdss; procedure, shortened: as §1
[8] = Half life in Sprague-Dawley rat at 1 mg/kg, iv and 4 mg/kg, po; format: ADME, organism-based; conditions: in vivo; procedure, shortened: as §1
[9] = target: T1, Bombesin receptor subtype-3; assay: Displacement of [125I]-[D-Tyr6,beta-Ala11,Phe13,Nle14]bombesin from human BRS3 expressed in NFAT-CHO cells after 2 hrs by liquid scintillation counting; format: cell-based
Procedure, shortened: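 Membranes (1–4 µg protein) from NFAT-CHO cells expressing human BRS-3, incubated with 0.3 pM 125I-dY-peptide and a range of test compound concentrations in 50 mM Tris pH 7.2, 5 mM MgCl2, 0.1% BSA, 2 h at room temperature; bound/free separated by GF/c filtration with PBS washes; filter radioactivity by scintillation counting; mean of at least three runs.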

[10] = target: T5, Bombesin receptor subtype-3 (Rattus norvegicus, UniProt Q8K418); assay: Agonistic activity at rat BRS3 expressed in HEK293AEO at 10 uM by aequorin bioluminescence assay; format: functional
T5 sequence (Q8K418 whole entry): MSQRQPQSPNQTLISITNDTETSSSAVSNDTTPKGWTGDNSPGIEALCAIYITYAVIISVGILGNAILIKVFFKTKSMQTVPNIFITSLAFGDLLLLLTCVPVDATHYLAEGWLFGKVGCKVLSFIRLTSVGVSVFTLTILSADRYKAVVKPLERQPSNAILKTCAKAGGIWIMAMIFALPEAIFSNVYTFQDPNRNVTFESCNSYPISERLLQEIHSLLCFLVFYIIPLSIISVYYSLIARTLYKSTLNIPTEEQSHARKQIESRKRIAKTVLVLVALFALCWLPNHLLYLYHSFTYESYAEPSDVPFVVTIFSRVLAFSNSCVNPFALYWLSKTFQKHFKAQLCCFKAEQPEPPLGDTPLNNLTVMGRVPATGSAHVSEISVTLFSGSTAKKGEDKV

[11] = target: T6, Bombesin receptor subtype-3 (Rattus norvegicus) (UniProt Q8K418); assay: Agonistic activity at rat BRS3 expressed in HEK293AEO cells at by aequorin bioluminescence assay relative to dY peptide; format: functional, cell-based
T6 sequence (whole entry): T5 sequence (Q8K418 whole entry)

[12] = target: Neuromedin-B receptor (Homo sapiens, UniProt P28336); assay: Displacement of [125I]-[D-Tyr6,beta-Ala11,Phe13,Nle14]bombesin from human bombesin BB1 receptor expressed in NFAT-CHO cells after 2 hrs by liquid scintillation counting; format: cell-based
[13] = target: Gastrin-releasing peptide receptor (Homo sapiens, UniProt P30550); assay: Displacement of [125I]-[D-Tyr6,beta-Ala11,Phe13,Nle14]bombesin from human bombesin BB2 receptor expressed in NFAT-CHO cells after 2 hrs by liquid scintillation counting; format: cell-based
[14] = tested on: Rattus norvegicus; assay: Reduction of food intake in rat at 25 ug, icv; format: functional; design: scale not given: the % may be the effect or the level left
Procedure, shortened: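 Rats dosed intracerebroventricularly with 25 µg; food intake compared with animals receiving vehicle (20% PG/water).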

[15] = tested on: Mus musculus; assay: Effect on food intake in po dosed diet-induced obese mouse; format: functional, organism-based

Neuromedin-B receptor, sequence (P28336 whole entry): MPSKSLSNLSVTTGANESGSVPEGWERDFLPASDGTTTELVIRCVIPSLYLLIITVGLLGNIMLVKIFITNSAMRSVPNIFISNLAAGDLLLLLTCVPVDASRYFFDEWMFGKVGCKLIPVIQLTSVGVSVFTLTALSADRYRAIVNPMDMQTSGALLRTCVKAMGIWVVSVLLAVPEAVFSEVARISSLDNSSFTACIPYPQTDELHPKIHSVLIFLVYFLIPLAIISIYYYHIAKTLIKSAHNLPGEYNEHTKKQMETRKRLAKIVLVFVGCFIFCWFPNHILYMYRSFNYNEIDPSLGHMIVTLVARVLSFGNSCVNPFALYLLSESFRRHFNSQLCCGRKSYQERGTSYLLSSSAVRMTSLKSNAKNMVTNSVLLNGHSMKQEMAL
Gastrin-releasing peptide receptor, sequence (P30550 whole entry): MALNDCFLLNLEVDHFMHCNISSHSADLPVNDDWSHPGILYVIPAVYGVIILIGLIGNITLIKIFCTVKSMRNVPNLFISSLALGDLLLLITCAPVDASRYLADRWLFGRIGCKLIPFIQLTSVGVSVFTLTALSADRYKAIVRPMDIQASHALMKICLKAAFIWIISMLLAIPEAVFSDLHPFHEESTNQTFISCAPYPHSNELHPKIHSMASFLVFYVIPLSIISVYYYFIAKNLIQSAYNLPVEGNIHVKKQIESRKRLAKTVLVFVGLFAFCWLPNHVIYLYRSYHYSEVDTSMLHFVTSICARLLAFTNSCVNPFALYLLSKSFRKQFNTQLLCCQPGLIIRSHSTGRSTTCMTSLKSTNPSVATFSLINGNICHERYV

SMILES	EC50 [1]	Activity [2]	EC50 [3]	Activity [4]	further results
CCCCc1cnc(CCc2ccc(-c3ccccc3C(=O)O)cc2)[nH]1	2710 nM	78%	93 nM	116%	bioavailability [5]: 16%; clearance [6]: 1.3 mL/min/kg; Vd [7]: 0.1 L/kg; half-life [8]: 1.56 h
O=C(O)c1ccccc1-c1ccc(CCc2ncc(Cc3cccc(F)c3F)[nH]2)cc1	87 nM	104%	8 nM	110%	–
COc1cccc(Cc2cnc(CCc3ccc(-c4ccccc4C(=O)O)cc3)[nH]2)c1	4120 nM	73%	79 nM	80%	–
O=C(O)c1ccccc1-c1ccc(CCc2ncc(CC3CCC3)[nH]2)cc1	588 nM	105%	7.1 nM	99%	–
N#Cc1cccc(Cc2cnc(CCc3ccc(-c4ccccc4C(=O)O)cc3)[nH]2)c1	812 nM	95%	20 nM	102%	–
Cc1ccccc1Cc1cnc(CCc2ccc(-c3ccccc3C(=O)O)cc2)[nH]1	127 nM	93%	9.3 nM	106%	–
O=C(O)c1ccccc1-c1ccc(CCc2ncc(Cc3ccc(Cl)cc3)[nH]2)cc1	2290 nM	89%	102 nM	105%	–
CCCCc1cnc(C(Cc2ccc(-c3ccccc3C(=O)O)cc2)C(C)C)[nH]1 (centres undefined)	4620 nM	60%	2240 nM	87%	–
O=C(O)c1ccccc1-c1ccc(CCc2ncc(Cc3ccccc3)[nH]2)cc1	205 nM	109%	11 nM	111%	–
O=C(O)c1ccccc1-c1ccc(CCc2ncc(C3CCCCC3)[nH]2)cc1	375 nM	102%	14.7 nM	116%	–
N#Cc1ccccc1Cc1cnc(CCc2ccc(-c3ccccc3C(=O)O)cc2)[nH]1	5480 nM	51%	642 nM	139%	–
CCCCc1cnc(/C=C/c2ccc(-c3ccccc3C(=O)O)cc2)[nH]1	4380 nM	8%	10000 nM	39%	–
O=C(O)c1ccccc1-c1ccc(CCc2ncc(Cc3ccccc3Cl)[nH]2)cc1	292 nM	100%	22 nM	109%	–
O=C(O)c1ccccc1-c1ccc(CCc2ncc(Cc3ccccc3F)[nH]2)cc1	177 nM	108%	9.5 nM	121%	–
CCC(C)(C)Cc1c[nH]c(CCc2ccc(-c3ccccc3C(=O)O)cc2)n1	25 nM	101%	9.6 nM	94%	–
CCCCc1cnc(C(CC)Cc2ccc(-c3ccccc3C(=O)O)cc2)[nH]1 (centres undefined)	2720 nM	76%	340 nM	104%	–
O=C(O)c1ccccc1-c1ccc(CCc2ncc(CC3CCOCC3)[nH]2)cc1	338 nM	96%	23 nM	106%	–
CCCCc1cnc(C(CCC)Cc2ccc(-c3ccccc3C(=O)O)cc2)[nH]1 (centres undefined)	1180 nM	96%	165 nM	102%	–
CCC(C)(CC)Cc1cnc(CCc2ccc(-c3ccccc3C(=O)O)cc2)[nH]1	76 nM	97%	30 nM	116%	–
COc1ccc(Cc2cnc(CCc3ccc(-c4ccccc4C(=O)O)cc3)[nH]2)cc1	5360 nM	44%	513 nM	88%	–
O=C(O)c1ccccc1-c1ccc(CCc2ncc(Cc3cccc(Cl)c3)[nH]2)cc1	825 nM	91%	31 nM	98%	–
CCCCc1cnc(C(CCCO)Cc2ccc(-c3ccccc3C(=O)O)cc2)[nH]1 (centres undefined)	1900 nM	74%	238 nM	98%	IC50 [9]: 3680 nM; EC50 [10]: 174 nM; Activity [11]: 101%; IC50 [12]: > 10000 nM; IC50 [13]: > 10000 nM
CC(C)(C)CCc1cnc(CCc2ccc(-c3ccccc3C(=O)O)cc2)[nH]1	39 nM	102%	6.2 nM	99%	–
N#Cc1ccc(Cc2cnc(CCc3ccc(-c4ccccc4C(=O)O)cc3)[nH]2)cc1	5890 nM	25%	723 nM	85%	–
CCCCc1cnc(C(C)Cc2ccc(-c3ccccc3C(=O)O)cc2)[nH]1 (centres undefined)	2760 nM	79%	184 nM	110%	–
CC(C)(C)Cc1cnc(CCc2ccc(-c3ccccc3C(=O)O)cc2)[nH]1	106 nM	103%	6.3 nM	105%	bioavailability [5]: 19%; clearance [6]: 1.02 mL/min/kg; Vd [7]: 0.128 L/kg; half-life [8]: 1.54 h; Activity [14]: 29%; Activity [15]: inactive
